TRPC4 act = activators of mouse TRPC4 channel, primary screen, Fluo4 calcium, HEK293 TRPC4beta/mu-opioid cells. Short transient receptor potential channel 4 (Mus musculus), Q9QUQ5. Fluo4 calcium fluorescence; stronger effect = higher value. B-score at 10 µM. hit rate 0.49% among 310,000;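 active = B-score above 5 SD of library B-scores, and initial fluorescence ratio not above library mean plus 5 SD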;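 also: positive B-score marks a calcium rise read as TRPC4 activation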
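Material: HEK293 stable line with TRPC4beta plus mu-opioid receptor; technique: Fluo4 calcium-sensitive dye fluorescence, kinetic, 1 Hz baseline; timing: Fluo4 dye loading 45 min at room temperature, 110 s recording; controls: assay buffer as low control, maximal DAMGO as high control; read-out: integrated baseline-normalised fluorescence ratio, converted to per-well B score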
TRPC6 act = mouse TRPC6 channel activators, primary screen, cell-based, HEK293, membrane potential dye | Short transient receptor potential channel 6 (Mus musculus), Q61143 | HEK293-TRPC6 membrane potential dye fluorescence; stronger effect = higher value | B-score at 10 µM | hit rate 0.13% among 310,000 | AID 2550, 2010;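 active = B-score of the integrated fluorescence ratio above library mean plus 3 SD, and starting fluorescence ratio within library mean plus 5 SD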;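 also: higher score means more depolarization so channel activation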
Target sequence (Q61143 whole entry, looked up): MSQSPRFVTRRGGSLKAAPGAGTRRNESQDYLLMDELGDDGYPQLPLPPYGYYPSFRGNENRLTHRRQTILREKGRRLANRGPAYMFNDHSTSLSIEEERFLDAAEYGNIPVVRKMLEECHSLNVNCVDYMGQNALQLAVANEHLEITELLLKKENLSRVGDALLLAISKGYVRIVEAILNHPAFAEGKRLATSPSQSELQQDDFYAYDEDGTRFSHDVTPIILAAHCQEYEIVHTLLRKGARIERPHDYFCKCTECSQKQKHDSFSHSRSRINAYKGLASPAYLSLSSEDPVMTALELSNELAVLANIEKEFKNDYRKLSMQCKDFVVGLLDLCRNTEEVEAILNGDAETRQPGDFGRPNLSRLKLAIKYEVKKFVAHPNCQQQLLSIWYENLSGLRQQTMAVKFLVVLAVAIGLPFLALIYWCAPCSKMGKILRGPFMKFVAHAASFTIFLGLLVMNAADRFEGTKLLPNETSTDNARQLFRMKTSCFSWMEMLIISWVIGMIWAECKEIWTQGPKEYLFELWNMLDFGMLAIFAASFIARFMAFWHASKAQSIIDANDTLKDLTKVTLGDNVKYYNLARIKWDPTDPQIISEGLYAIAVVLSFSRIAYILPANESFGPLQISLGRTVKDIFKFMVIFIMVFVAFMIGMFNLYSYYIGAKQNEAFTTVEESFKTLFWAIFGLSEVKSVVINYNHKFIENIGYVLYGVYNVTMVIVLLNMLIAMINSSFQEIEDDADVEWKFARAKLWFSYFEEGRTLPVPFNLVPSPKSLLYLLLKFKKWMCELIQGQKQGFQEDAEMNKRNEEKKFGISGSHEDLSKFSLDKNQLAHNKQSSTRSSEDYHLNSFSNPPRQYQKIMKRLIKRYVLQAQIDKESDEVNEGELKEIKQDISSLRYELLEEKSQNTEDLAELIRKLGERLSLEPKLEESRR
TRPC4 block = inhibitors of mouse TRPC4 channel, primary screen, Fluo4 calcium, HEK293 TRPC4beta/mu-opioid cells; DAMGO-evoked Fluo4 calcium flux; stronger effect = lower value; B-score at 10 µM; hit rate 0.39% among 300,000; AID 2247, 2010;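 active = B-score over 3 SD under the library average, no early fluorescence shift, positive overall ratio signal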
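Assay system: TRPC4beta/mu-opioid receptor HEK293 cell line; compound dosing: single concentration per test compound; detection: Fluo4 Ca2+ flux fluorescence; evaluation: per-well B score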
TRPC6 inhibitor = mouse TRPC6 channel inhibitors, primary screen, cell-based, HEK293, membrane potential dye; B-score at 10 µM; ACh-evoked depolarization; stronger effect = lower value; hit rate 1.1% among 310,000; AID 2553, 2010;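 active = B-score under library mean minus 3 SD, initial fluorescence not abnormally high, positive integrated signal ratio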;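 also: B-score derived from integrated fluorescence ratio over the kinetic read; more negative B-score means stronger inhibition of depolarization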
TRPC4 PAM = positive allosteric modulators of TRPC4, primary screen, cell-based, mouse TRPC4beta, HEK293 mu-opioid, Fluo-4 calcium. Short transient receptor potential channel 4 (Mus musculus), Q9QUQ5. DAMGO EC20, Fluo-4 Ca2+ flux; stronger effect = higher value. B-score at 10 µM. hit rate 0.42% among 310,000. AID 2227, 2009;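 active = B-score of calcium response area above 5 SD of library B-scores, with initial fluorescence ratio within 5 SD of library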;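 also: B-score of integrated fluorescence ratio over time as area under calcium response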
The depositor's hits bear a star; i = inactive. The list is not random: actives were taken first. Their share in the collection is about 2.3%.

SMILES	TRPC4 act	TRPC6 act	TRPC4 block	TRPC6 inhibitor	TRPC4 PAM
CCCOc1ccc(NC(=O)CC2C(=O)N(CC)C(=S)N2CCCN2CCN(Cc3ccccc3)CC2)cc1 (stereo not drawn)	i	i	i	i	10*
CCOC(=O)C1=C(C)N(C)C(=S)NC1c1ccc(Cl)cc1 (stereo not drawn)	i	i	-6*	i	i
COc1ccc(C(CNC(=O)c2cc(SC)ccc2Cl)N(C)C)cc1 (stereo not drawn)	118*	i	i	i	i
COc1ccc(/C(O)=C2/C(=O)C(=O)N(c3ccccn3)C2c2ccc(C(C)C)cc2)cc1 (stereo not drawn)	i	i	i	i	i
NS(=O)(=O)c1ccc(N2N=C(c3ccccc3)CC2c2ccccc2)cc1 (stereo not drawn)	i	i	i	i	11*
CN(Cc1ccco1)C(=O)Cn1ncc2c([nH]c3ccccc32)c1=O	i	i	i	i	20*
O=C(CCCN1C(=O)c2cccc3cccc(c23)C1=O)N1CCN(c2ccccc2)CC1	i	i	i	i	i
COc1ccc(C2N(c3ccccc3)C(=S)N3CCCN23)cc1 (stereo not drawn)	i	i	i	i	i
CN(C)C(CNc1ncnc2sccc12)c1ccccc1 (stereo not drawn)	75*	i	i	i	i
Cc1ccc(-c2ccc3c(c2)S(=O)(=O)c2ccccc2C3=O)cc1	i	i	i	i	29*
CC1CC1C(=O)Nc1nc(-c2cccs2)c(-c2cccs2)s1 (stereo not drawn)	i	i	i	i	i
CC(Sc1nc2sc3c(c2c(=O)n1-c1ccccc1)CCCC3)C(=O)O (stereo not drawn)	i	i	i	i	17*
CCSc1nc2sc3c(c2c2nnc(SCC(=O)NCc4ccco4)n12)CCCC3	i	i	i	i	i
Cc1ccc(S(=O)(=O)CCC(=O)OC(C)C(=O)NC2CCCCC2C)cc1 (stereo not drawn)	i	i	i	i	i
NC(=O)c1nsc(C(=O)N(Cc2ccco2)C(C(=O)NC2CCCC2)c2ccc(O)cc2)c1N (stereo not drawn)	i	i	-5*	i	i
COc1ccc2c(Cl)c(-c3nnc4n3CCCCC4)sc2c1	167*	i	i	i	i
Cc1ccc(N2CCN(c3ccc(C)cc3)C2c2cccnc2)cc1	i	i	i	i	i
Cc1cc(C)nc(/N=C(\N)Nc2cccc(OCc3ccccc3)c2)n1	i	i	i	-5.4*	i
COCCC(=O)N1CCCC(CCC(=O)NCc2ccc(F)c(F)c2)C1 (stereo not drawn)	i	i	i	i	i
COc1cccc(N2CCN(C(=O)C3CCCN(c4ncnc5c4nc4n5CCCCC4)C3)CC2)c1 (stereo not drawn)	i	i	i	i	i
CN(Cc1ccccc1)C(=O)c1cn(C)c2ccc(S(=O)(=O)N3CCCC3)cc2c1=O	i	i	i	i	12*
COc1ccc(-n2cnnc2SCC(=O)N(C)c2ccccc2)cc1	i	i	i	i	i
CCN(c1cccc(C)c1)S(=O)(=O)c1cc2c3c(c1)CCN3C(=O)CC2	i	i	i	i	i
CCOc1ccc(N/C(N)=N/c2nc(C)cc(C)n2)cc1	i	i	i	i	i
CCN(Cc1ccccc1)c1ccc(/C=N/NC(=S)NC(C)C)cc1	i	i	i	i	i
SMILES	TRPC4 act	TRPC6 act	TRPC4 block	TRPC6 inhibitor	TRPC4 PAM
CC(=O)N1CCN(CC(=O)Nc2cc(F)ccc2C)CC1	i	i	i	i	i
Cc1cc2ccccn2c1C(=O)c1nc(NCc2ccco2)ncc1Cl	i	i	i	i	13*
O=C(c1sc2ccccc2c1Cl)N(Cc1cccs1)C1CCS(=O)(=O)C1 (stereo not drawn)	120*	i	i	i	i
CCCCn1c(NC(=O)c2ccccc2)nc2ccccc21	i	i	-6*	i	52*
Cc1cc(Oc2ccc(-c3ccccc3)cc2)nc(N2CCOCC2)n1	i	i	i	i	i
CC(=O)c1ccc(N2CCN(C(=O)c3ccc(Cn4c(=S)[nH]c5ccc(N6CCOCC6)cc5c4=O)cc3)CC2)cc1	i	i	i	i	14*
O=C(ONC1=NCCCCC1)c1cccc([N+](=O)[O-])c1	i	i	i	i	i
COc1ccc(OC)c(Nc2c3c(nc4ccccc24)CCC3)c1	i	i	-5*	i	i
CCn1c(N2CCN(C(=S)NCC(C)C)CC2)nc2ccccc21	105*	i	i	i	i
CCN(CC)CCNC(=O)c1cc(Nc2ccc(OC)c(OC)c2)nc2ccccc12	i	i	i	i	i
COc1ccc(CC(=O)Nc2cc(Cl)ccc2C(=O)O)cc1	i	i	i	i	i
Cc1ccsc1/C=C/C1=Cc2c(sc(NC(=O)CSc3n[nH]c(N)n3)c2C#N)C(C)(C)C1	i	i	i	i	90*
C=CCOc1ccc(C2CC(C)=NN2c2ccccc2)cc1 (stereo not drawn)	i	i	-8*	i	i
CC1CCCN(c2c([N+](=O)[O-])cc(C(=O)O)cc2[N+](=O)[O-])C1 (stereo not drawn)	i	i	-5*	i	i
CCN(CC)Cc1ccc(OC)c(Cl)c1	i	i	i	i	i
CCOC(=O)N1CCC(N2Cc3cccc(C(=O)NCc4ccccc4OC)c3C2=O)CC1	i	i	i	-7.3*	i
COc1ccc(Cl)cc1NC(=O)CN(C)C(=O)c1n[nH]c2ccccc12	i	i	i	i	i
CC(=O)OCCc1[nH]c2ccccc2c1C	i	i	i	i	i
COCCNc1c2c(nc3c(-c4ccccc4)c(C)nn13)CCC2	i	i	i	i	i
CCOC(=O)C1CCCN(S(=O)(=O)c2ccc(-c3cc(C)no3)s2)C1 (stereo not drawn)	i	i	i	i	i
CCCc1nc2oc3c(NCCN(C)C)ncnc3c2c2c1CCCC2	i	i	-6*	i	i
CCCCOc1ccc(Nc2cc(Cl)ccc2C(=O)O)cn1	i	i	-7*	i	i
CCN(Cc1ccccc1)S(=O)(=O)c1c[nH]c(C(=O)OC)c1	i	i	i	i	i
CCN1CCCC1CNC(=O)c1cc2c(-c3cccc(OC)c3)nn(C)c2s1 (stereo not drawn)	i	i	i	i	i
CCOc1ccc(OCC(=O)OCC(=O)N(CC(C)C)c2c(N)n(Cc3ccccc3)c(=O)[nH]c2=O)cc1	i	i	i	i	i
